For seven compounds, IC50 results are on record in ChEMBL document CHEMBL1156649, “Benzoic acid derivatives from Piper species and their antiparasitic activity” (J Nat Prod, 2008).

In brackets after ≈: the same amount, converted by molar mass.

Common to all, as to assay type: functional, organism-based
In test [1] the test system is Leishmania amazonensis. As to the kind of experiment: Antileishmanial activity against Leishmania amazonensis PH8 promastigotes. In a few lines:
(§1)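 Promastigotes grown at 28 °C in stationary culture, seeded at 1 × 10^4 per 100 µL well in RPMI 1640-based Leishmania medium. DMSO-dissolved samples added to give 100 µg/mL final and serial dilutions. IC50 = concentration causing 50% reduction in parasite viability. Pentamidine (10 µg/mL) positive control.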

The subject of test [2] is Leishmania braziliensis. As to the kind of experiment: Antileishmanial activity against Leishmania braziliensis 2903 promastigotes. In a few lines:
as §1

Test [3] deals with Leishmania donovani. As to the kind of experiment: Antileishmanial activity against Leishmania donovani PP75 promastigotes. The method in brief: as §1
The test system of test [4] is Trypanosoma cruzi. As to the kind of experiment: Antitrypanosomal activity against Trypanosoma cruzi Tulahuen.
Test [5] deals with Plasmodium falciparum. The test can be described thus: Antiplasmodial activity against chloroquine-sensitive Plasmodium falciparum F32-Tanzania. In a few lines:
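Culture per Trager and Jensen on glucose-enriched RPMI 1640 with 10% human serum at 37 °C. After 24 h, medium replaced with fresh medium containing compound at 0.1, 1 and 10 µg/mL, then incubated 48 h more. Blood smears on day 3; parasitemia compared with control. IC50 read graphically from concentration versus % inhibition. Chloroquine (0.1 µg/mL) positive control. Triplicate.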

The term IC50 denotes the concentration that inhibits the measured activity by half. Take `COc1c(/C=C/C(C)(C)O)cc(C(=O)O)cc1CC=C(C)C`: the half-inhibitory concentration (IC50) in test [1] is more than 100 mg/L; in test [2], 78.8 mg/L (≈ 259 µM); in test [3], more than 100 mg/L; in test [4], more than 20 mg/L; in test [5] it was more than 10 mg/L.

For `C=C(C)C(O)Cc1cc(C(=O)OC)ccc1O` (stereo not given), the concentration for half-maximal inhibition (IC50) is 78.2 mg/L (≈ 331 µM) in test [1]; 74.4 mg/L (≈ 315 µM) in test [2]; 86.9 mg/L (≈ 368 µM) in test [3]; 15.6 mg/L (≈ 66 µM) in test [4]; 10 mg/L (≈ 42.3 µM) in test [5].

Turning to `COC(=O)c1ccc(O)c(CC=C(C)C)c1`, the IC50 is 74.4 mg/L (≈ 338 µM) in test [1]; 74.4 mg/L (≈ 338 µM) in test [2]; 62.5 mg/L (≈ 284 µM) in test [3]; more than 20 mg/L in test [4]; 2.8 mg/L (≈ 12.7 µM) in test [5].

`COC(=O)c1cc(O)c(O)c(CC=C(C)C)c1`: the IC50 in test [1] is 18.2 mg/L (≈ 77 µM); in test [2], 13.8 mg/L (≈ 58.4 µM); in test [3], 18.5 mg/L (≈ 78.3 µM); in test [4], 18.5 mg/L (≈ 78.3 µM); in test [5] it was 4.1 mg/L (≈ 17.4 µM).

In the case of `CC(C)=CCc1cc(C(=O)O)cc(CC=C(C)C)c1O`, the IC50 in test [1] was 45.3 mg/L (≈ 165 µM); in test [2] it was 34.1 mg/L (≈ 124 µM); in test [3] it was 40 mg/L (≈ 146 µM); in test [4] it was more than 20 mg/L; in test [5], more than 10 mg/L.

For the compound `C=C(C)C(O)Cc1cc(C(=O)OC)cc(O)c1O` (racemic), the IC50 is 89.5 mg/L (≈ 355 µM) in test [1]; 81.9 mg/L (≈ 325 µM) in test [2]; 81.9 mg/L (≈ 325 µM) in test [3]; 16.4 mg/L (≈ 65 µM) in test [4]; more than 10 mg/L in test [5].

As for `C=C(C)C(O)Cc1cc(C(=O)O)cc(CC=C(C)C)c1O` (racemic), the 50% inhibitory concentration (IC50) in test [1] is 67.6 mg/L (≈ 233 µM); in test [2], 67.6 mg/L (≈ 233 µM); in test [3], 67.3 mg/L (≈ 232 µM); in test [4] it was more than 20 mg/L; in test [5], more than 10 mg/L.
